# Screening data: PubChem, several laboratories
# Hits are enriched below; roughly 7.4% of the tested compounds scored in any of these assays.
# M1 antagonist = antagonists of rat M1 muscarinic receptor. B-score at 10 µM. actives 3.4% (n = 64,000). Muscarinic acetylcholine receptor M1 (Rattus norvegicus), P08482. CHO-M1 cells, Fluo-4 calcium, ACh EC80 antagonist mode; active compounds read low;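 active = calcium fluorescence response, raw or row-and-column corrected B-score, differing from the plate sample mean either way at a set confidence level, mostly lower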
# Target sequence (P08482 whole entry, looked up): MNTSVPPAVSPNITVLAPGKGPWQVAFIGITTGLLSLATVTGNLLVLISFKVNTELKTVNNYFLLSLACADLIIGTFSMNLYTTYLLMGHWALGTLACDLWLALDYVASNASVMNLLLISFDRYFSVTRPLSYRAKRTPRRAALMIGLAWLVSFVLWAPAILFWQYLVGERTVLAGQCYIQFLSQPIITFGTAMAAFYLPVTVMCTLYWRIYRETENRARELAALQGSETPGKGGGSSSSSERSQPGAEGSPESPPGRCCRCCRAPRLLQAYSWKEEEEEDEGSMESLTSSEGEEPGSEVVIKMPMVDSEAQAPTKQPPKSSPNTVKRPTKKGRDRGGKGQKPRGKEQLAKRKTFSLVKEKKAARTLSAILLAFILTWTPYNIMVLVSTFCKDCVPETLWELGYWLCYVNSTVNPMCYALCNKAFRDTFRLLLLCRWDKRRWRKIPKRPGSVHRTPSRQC
# Jurkat tox 60K = cytotoxicity toward Jurkat T cells, primary screen, cytotoxicity control, cell-based, Jurkat E6.1, 60K MLSMR library. inhibition, % at 4 µM. AID 463, 2006. actives 1.2% (n = 56,000). Jurkat E6.1 viability, ATP luminescence, 48 h;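 active = inhibition above the mean inhibition of all tested compounds plus 3 SD, cut at about 28% in these data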
# S1P1 ag pot = S1P1 agonists and agonism potentiators, primary screen, cell-based, primary and confirmation screens, CRE-bla reporter; S1P1 CRE-bla cells, forskolin, beta-lactamase FRET, potentiator mode; S1P1 agonist co-added at EC20, 2 nM; 100% = saturating reference agonist, 0% = basal; AID 449, 2006; Sphingosine 1-phosphate receptor 1 (Homo sapiens), P21453; activation, % at 9.5 µM; actives 0.57% (n = 56,000);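 active = activation above a cutoff set at the mean activation of all tested compounds plus 3 SD, cut at about 54% in these data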;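 also: forskolin at 4 µM as EC80 and the EC20 agonist is SEW2871; 100% = SEW2871 at its EC100 plus forskolin at EC80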
# M1 agonist = M1 muscarinic receptor agonists, primary screen, CHO-M1 cells, Fluo-4 calcium, agonist mode; actives 3% (n = 64,000); B-score at 10 µM; Muscarinic acetylcholine receptor M1; AID 626, 2007; Fluo-4 calcium fluorescence; active compounds read high;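 active = fluorescence rise, raw or as B-score row- and column-corrected plate score, outside the 99.7% band of its plate's samples, either direction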
# JNK3 blocker = JNK3 kinase activity inhibitors, primary screen, biochemical, human, purified enzyme. actives 0.61% (n = 60,000). Mitogen-activated protein kinase 10 (Homo sapiens), P53779. AID 746, 2007. inhibition, % at 8 µM. HTS; in the data active = inhibition above about 17%;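 also: 0% = DMSO and 100% = reference inhibitor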
# S1P3 agonist = human S1P3 receptor agonists, primary screen, cell-based, primary and confirmation, NFAT-BLA reporter | S1P3 NFAT-BLA reporter cells, agonism, FRET ratio; relative to 1 µM S1P, basal subtracted | Sphingosine 1-phosphate receptor 3 (Homo sapiens), Q99500 | AID 373, 2006 | actives 0.1% (n = 60,000) | activation, % at 4.5 µM;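 active = activation above the screen-wide mean plus 3 SD, cut at about 4.5% in these data, passing the limit was not always enough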
#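 Measure – % activation relative to 1 µM S1P (100%), per plate · System – stable CHO line with human S1P3, Gα16, NFAT-BLA reporter · Timing – cells plated overnight, compound 4 h 37 °C, substrate 2 h RT · Technique – fluorescent BLA substrate, ex 405 nm, em 460/535 nm ratio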
# M1 ag confirm = rat M1 muscarinic receptor agonists, confirmation, CHO-M1 cells, Fluo-4 calcium, duplicate retest | actives 19% (n = 1,700) | shares compounds with M1 agonist | fluorescence change (max-min) at 10 µM | Fluo-4 calcium fluorescence, agonist mode; actives lie on both sides;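 active = fluorescence change differs from the solvent-only DMSO control mean at a set confidence level in both duplicate runs; inconclusive = differs from solvent-only control mean in just one of two runs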;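 also: an EC20 dose of acetylcholine follows compound addition during the same imaging run; raw fluorescence intensity difference in instrument units with no normalization to controls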
# M4 ag counter = agonist activity at rat M4 receptor, confirmation, counter-screen for M1 allosteric modulator project, cell-based, agonist mode; actives 9% (n = 1,700); fluorescence change (max-min) at 10 µM; shares compounds with M1 agonist; CHO M4/Gqi5 cells, Fluo-4 calcium fluorescence; actives lie on both sides;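 active = fluorescence change differing from the plate's solvent-only control wells at 99.7% confidence in both duplicates, whether higher or lower; inconclusive = differs from solvent controls in only one of two duplicates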
# The depositor's hits bear a star; ? = inconclusive; nt = no result given.
SMILES,M1 antagonist,Jurkat tox 60K,S1P1 ag pot,M1 agonist,JNK3 blocker,S1P3 agonist,M1 ag confirm,M4 ag counter
CCN=C(Nc1cccc(F)c1)SC1CC(=O)N(c2ccc(OC)cc2)C1=O (stereo not drawn),-2.2,0,-37,4.8*,-6,-1,-14,-28
O=C(NCc1cccnc1)c1cc(-c2cccs2)on1,-0.62,0,-18,0.012,5,-1,nt,nt
O=C(COc1ccc(Cl)cc1)NCc1nnc(SCC(=O)N2CCCc3ccccc32)o1,0.38,nt,nt,0.24,nt,nt,nt,nt
COc1ccc(C2C(C#N)=C(C)NC3=C2C(=O)c2ccccc23)cc1 (stereo not drawn),-0.82,nt,4,-0.72,4,-3,nt,nt
COc1cccc(=O)c2c(C)oc(C)c12,0.71,-12,-25,44*,-1,0,536*,502*
CCOC(=O)N1CCN(C(=O)C(C)N(c2ccc(Oc3ccccc3)cc2)S(C)(=O)=O)CC1 (stereo not drawn),-1.3,-3,-13,3.6*,-2,0,-4.8,-66
COCCN1C(=O)C(=O)/C(=C(/O)c2ccc(OCC(C)C)cc2)C1c1cccnc1 (stereo not drawn),-0.28,-3,-7,0.27,0,0,nt,nt
O=C(CSc1nnc(Cc2cccs2)n1C1CCCCC1)N1CCCc2ccccc21,-2.2*,12,30,3*,0,0,-8.9,-21
Cc1ccccc1NC(=O)NCCN1C(=O)C2C3C=CC(C3)C2C1=O (stereo not drawn),0.31,-7,-3,0.02,1,0,nt,nt
COc1cccc(N2CC(C(=O)Nc3ccc(C(=O)OC(C)C)cc3)CC2=O)c1 (stereo not drawn),nt,-1,nt,nt,-5,0,nt,nt
Cc1ccc(N(C(C)C(=O)N2CCC(C)CC2)S(C)(=O)=O)cc1C (stereo not drawn),-0.16,6,7,2.5*,-1,-1,-6.7,-15
Cc1ccc(S(=O)(=O)N2CCN(c3nc(C)c4c(c3C#N)CC(C)(C)OC4)CC2)cc1,-0.11,nt,8,-0.34,9,-4,nt,nt
Cc1sc2nc(CSc3nc4ccccc4c(=O)n3CCCN3CCOCC3)[nH]c(=O)c2c1C,-0.025,2,-43,11*,12,0,-2.2,-41
CC(C)CN(C(=O)c1ccc(=O)n(C)n1)c1nc2ccccc2s1,-0.46,-1,32,0.22,-3,-2,nt,nt
CCOC(=O)C1CCN(C(c2cc3c(C)ccc(C)c3[nH]c2=O)c2nnnn2C2CCCCC2)CC1 (stereo not drawn),0.096,1,-15,2.6*,-5,0,-33*,-57
Cc1c(C(=O)OCCOC(C)C)[nH]c2c1C(=O)CC(c1ccco1)C2 (stereo not drawn),-2*,100*,-12,6.7*,2,-2,?,-80*
O=C(NCc1cccnc1)C1c2ccccc2C(=O)N1C1CCCC1 (stereo not drawn),0.98,-18,1,3.3,2,-1,nt,nt
Cc1cc(C)cc(OCC(=O)Nc2cccc(-c3nnc(-c4ccco4)o3)c2)c1,-0.73,-3,nt,4.5*,2,0,-30*,-55
COc1ccccc1CC(NC(C)=O)C(=O)N1CCN(C(=O)Nc2ccccc2Cl)CC1 (stereo not drawn),-0.14,nt,nt,-0.19,nt,nt,nt,nt
O=C(NCc1ccco1)c1ccc2nc3sc4c(c3c(=O)n2c1)CCCC4,-0.62,13,-13,-0.58,4,-2,nt,nt
CCOC(=O)c1c(C)[nH]c(C(=O)COC(=O)CSCC(=O)N(CC)CC)c1C,-0.0019,0,-5,-0.51,2,-1,nt,nt
